# Results from ChEMBL document CHEMBL2384906, “Biological activity, design, synthesis and structure activity relationship of some novel derivatives of curcumin containing sulfonamides” (Eur J Med Chem, 2013).
# Calls of active or inactive are those of the source. No cut-off for these calls is given here.
# Tests used:
# [1] = test system: Mus musculus; assay: Antiinflammatory activity in mouse assessed as inhibition of carrageenan-induced increase in paw volume at 200 mg/kg administered 1 hr prior to carrageenan challenge measured after 3 hrs relative to control; type: functional
# Method in brief: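 Mice were fasted 2 h and placed in groups of five. Controls received saline i.p. Phenylbutazone was given at 100 mg/kg i.p., curcumin at 200 mg/kg i.p., and derivatives at 200 mg/kg. After 1 h, 0.1 mL of 1% carrageenan in saline was injected subplantar into the right hind paw. Paw volume was followed by plethysmometer for 3 h, and % inhibition was calculated as (Vc − Vt)/Vc × 100.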
# [2] = test system: Staphylococcus aureus; assay: Antimicrobial activity against Staphylococcus aureus ATCC 11632 assessed as diameter of inhibition zone at 80 uM after 24 hrs by Kirby -Baur disc diffusion method; type: functional; settings: ATCC 11632, 24 h, read-out: DIZ
# Method in brief: (§1)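 Kirby-Bauer disc diffusion was used. Acetone stocks (160 µM) were serially doubled down to 80, 40 and 20 µM. 4 µL of each went onto 5 mm sterile paper discs, which were dried 30 min at 50 °C. Inoculum was 1.5 × 10⁸ CFU/mL diluted to 3 × 10² CFU/mL, and 50 µL was spread on Mueller-Hinton agar. After 24 h at 37 °C the inhibition-zone diameter was measured. Ciprofloxacin served as positive control.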
# [3] = test system: Curvularia lunata; assay: Antifungal activity against Curvularia lunata MTCC 581 assessed as zone of inhibition at 80 uM after 48 hrs by disc diffusion method; type: functional; settings: MTCC 581, 48 h, read-out: IZ
# Method in brief: (§2)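 Spores from 4-day potato dextrose agar cultures, suspended in sterile water at 1.5 × 10⁵ CFU/mL. 0.2 mL was spread on potato dextrose agar. 5 mm filter-paper discs soaked with test compound were laid on the lawn. Incubation was 48 h at 28 °C, then the inhibition zone was measured in mm. Fluconazole was the positive control and acetone the negative control.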
# [4] = test system: Aspergillus niger; assay: Antifungal activity against Aspergillus niger MTCC 1108 assessed as zone of inhibition at 80 uM after 48 hrs by disc diffusion method; type: functional; settings: MTCC 1108, 48 h, read-out: IZ; method in brief: as §2
# [5] = test system: Escherichia coli; assay: Antimicrobial activity against Escherichia coli ATCC 35218 assessed as diameter of inhibition zone at 80 uM after 24 hrs by Kirby -Baur disc diffusion method; type: functional; settings: ATCC 35218, 24 h, read-out: DIZ; method in brief: as §1
# [6] = test system: HepG2; assay: Cytotoxicity against human HepG2 cells after 24 hrs by MTT assay; type: functional, cell-based
# Method in brief: (§3)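 The MTT assay seeded 5 × 10⁴ cells per well and grew them 24 h in RPMI 1640 with compound at 2.5–200 µM. Medium without cells was the blank and adriamycin the positive control. MTT was added for 4 h at 37 °C, formazan was solubilised, and absorbance was read at 570 nm. IC50 is the concentration that cuts viability 50% against untreated cells.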
# [7] = test system: Salmonella typhi; assay: Antimicrobial activity against Salmonella typhi ATCC 23564 assessed as diameter of inhibition zone at 40 uM after 24 hrs by Kirby -Baur disc diffusion method; type: functional, Salmonella enterica subsp. enterica serovar Typhi; settings: Salmonella enterica, ATCC 23564, 24 h; read-out: DIZ
# [8] = test system: Trichoderma viride; assay: Antifungal activity against Trichoderma viride MTCC 1107 assessed as zone of inhibition at 40 uM after 48 hrs by disc diffusion method; type: functional; settings: MTCC 1107, 48 h, read-out: IZ; method in brief: as §2
# [9] = test system: Salmonella typhi; assay: Antimicrobial activity against Salmonella typhi ATCC 23564 assessed as diameter of inhibition zone at 80 uM after 24 hrs by Kirby -Baur disc diffusion method; type: functional, Salmonella enterica subsp. enterica serovar Typhi; settings: Salmonella enterica, ATCC 23564, 24 h; read-out: DIZ
# [10] = test system: Bacillus cereus; assay: Antimicrobial activity against Bacillus cereus MTCC 7350 assessed as diameter of inhibition zone at 20 uM after 24 hrs by Kirby -Baur disc diffusion method; type: functional; settings: MTCC 7350, 24 h, read-out: DIZ; method in brief: as §1
# [11] = test system: HeLa; assay: Cytotoxicity against human HeLa cells after 24 hrs by MTT assay; type: functional, cell-based; method in brief: as §3
# [12] = test system: Aspergillus niger; assay: Antifungal activity against Aspergillus niger MTCC 1108 assessed as zone of inhibition at 40 uM after 48 hrs by disc diffusion method; type: functional; settings: MTCC 1108, 48 h, read-out: IZ; method in brief: as §2
# [13] = test system: Trichoderma viride; assay: Antifungal activity against Trichoderma viride MTCC 1107 after 48 hrs; type: functional; settings: MTCC 1107, 48 h
# [14] = test system: QG-56; assay: Cytotoxicity against human QG56 cells after 24 hrs by MTT assay; type: functional, cell-based; method in brief: as §3
# [15] = test system: Curvularia lunata; assay: Antifungal activity against Curvularia lunata MTCC 581 assessed as zone of inhibition at 40 uM after 48 hrs by disc diffusion method; type: functional; settings: MTCC 581, 48 h, read-out: IZ; method in brief: as §2
# [16] = test system: Aspergillus niger; assay: Antifungal activity against Aspergillus niger MTCC 1108 assessed as zone of inhibition at 20 uM after 48 hrs by disc diffusion method; type: functional; method in brief: as §2
# [17] = test system: Pseudomonas aeruginosa; assay: Antimicrobial activity against Pseudomonas aeruginosa ATCC 15499 after 24 hrs by broth micro serial dilution method; type: functional; settings: ATCC 15499, 24 h
# Method in brief: (§4)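 This was broth microdilution in autoclaved Mueller-Hinton broth. 150 µL of compound per well was serially diluted […], and 50 µL of test organism was added. Plates were incubated 24 h at 37 °C and optical density was read.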
# [18] = test system: Staphylococcus aureus; assay: Antimicrobial activity against Staphylococcus aureus ATCC 11632 after 24 hrs by broth micro serial dilution method; type: functional; settings: ATCC 11632, 24 h; method in brief: as §4
# [19] = test system: Pseudomonas aeruginosa; assay: Antimicrobial activity against Pseudomonas aeruginosa ATCC 15499 assessed as diameter of inhibition zone at 40 uM after 24 hrs by Kirby -Baur disc diffusion method; type: functional; settings: ATCC 15499, 24 h, read-out: DIZ; method in brief: as §1
# [20] = test system: Escherichia coli; assay: Antimicrobial activity against Escherichia coli ATCC 35218 assessed as diameter of inhibition zone at 40 uM after 24 hrs by Kirby -Baur disc diffusion method; type: functional; settings: ATCC 35218, 24 h, read-out: DIZ; method in brief: as §1
# [21] = test system: Curvularia lunata; assay: Antifungal activity against Curvularia lunata MTCC 581 assessed as zone of inhibition at 20 uM after 48 hrs by disc diffusion method; type: functional; settings: MTCC 581, 48 h, read-out: IZ; method in brief: as §2
# [22] = test system: Pseudomonas aeruginosa; assay: Antimicrobial activity against Pseudomonas aeruginosa ATCC 15499 assessed as diameter of inhibition zone at 20 uM after 24 hrs by Kirby -Baur disc diffusion method; type: functional; settings: ATCC 15499, 24 h, read-out: DIZ; method in brief: as §1
# [23] = test system: Bacillus cereus; assay: Antimicrobial activity against Bacillus cereus MTCC 7350 after 24 hrs by broth micro serial dilution method; type: functional; settings: MTCC 7350, 24 h; method in brief: as §4
# [24] = test system: Curvularia lunata; assay: Antifungal activity against Curvularia lunata MTCC 581 after 48 hrs; type: functional; settings: MTCC 581, 48 h
# [25] = test system: Bacillus cereus; assay: Antimicrobial activity against Bacillus cereus MTCC 7350 assessed as diameter of inhibition zone at 80 uM after 24 hrs by Kirby -Baur disc diffusion method; type: functional; settings: MTCC 7350, 24 h, read-out: DIZ; method in brief: as §1
# [26] = test system: Aspergillus flavus; assay: Antifungal activity against Aspergillus flavus MTCC 1021 assessed as zone of inhibition at 20 uM after 48 hrs by disc diffusion method; type: functional; method in brief: as §2
# [27] = test system: Escherichia coli; assay: Antimicrobial activity against Escherichia coli ATCC 35218 assessed as diameter of inhibition zone at 20 uM after 24 hrs by Kirby -Baur disc diffusion method; type: functional; settings: ATCC 35218, 24 h, read-out: DIZ; method in brief: as §1
# [28] = test system: Salmonella typhi; assay: Antimicrobial activity against Salmonella typhi ATCC 23564 assessed as diameter of inhibition zone at 20 uM after 24 hrs by Kirby -Baur disc diffusion method; type: functional, Salmonella enterica subsp. enterica serovar Typhi; settings: Salmonella enterica, ATCC 23564, 24 h; read-out: DIZ
# [29] = test system: Trichoderma viride; assay: Antifungal activity against Trichoderma viride MTCC 1107 assessed as zone of inhibition at 20 uM after 48 hrs by disc diffusion method; type: functional; settings: MTCC 1107, 48 h, read-out: IZ; method in brief: as §2
# [30] = test system: Staphylococcus aureus; assay: Antimicrobial activity against Staphylococcus aureus ATCC 11632 assessed as diameter of inhibition zone at 40 uM after 24 hrs by Kirby -Baur disc diffusion method; type: functional; settings: ATCC 11632, 24 h, read-out: DIZ; method in brief: as §1
# [31] = test system: Staphylococcus aureus; assay: Antimicrobial activity against Staphylococcus aureus ATCC 11632 assessed as diameter of inhibition zone at 20 uM after 24 hrs by Kirby -Baur disc diffusion method; type: functional; settings: ATCC 11632, 24 h, read-out: DIZ; method in brief: as §1
# [32] = test system: Aspergillus flavus; assay: Antifungal activity against Aspergillus flavus MTCC 1021 assessed as zone of inhibition at 40 uM after 48 hrs by disc diffusion method; type: functional; settings: MTCC 1021, 48 h, read-out: IZ; method in brief: as §2
# [33] = test system: Escherichia coli; assay: Antimicrobial activity against Escherichia coli ATCC 35218 after 24 hrs by broth micro serial dilution method; type: functional; settings: ATCC 35218, 24 h; method in brief: as §4
# [34] = test system: Aspergillus flavus; assay: Antifungal activity against Aspergillus flavus MTCC 1021 after 48 hrs; type: functional; settings: MTCC 1021, 48 h
# [35] = test system: Aspergillus flavus; assay: Antifungal activity against Aspergillus flavus MTCC 1021 assessed as zone of inhibition at 80 uM after 48 hrs by disc diffusion method; type: functional; settings: MTCC 1021, 48 h, read-out: IZ; method in brief: as §2
# [36] = test system: HCT-116; assay: Cytotoxicity against human HCT116 cells after 24 hrs by MTT assay; type: functional, cell-based; method in brief: as §3
# [37] = test system: Aspergillus niger; assay: Antifungal activity against Aspergillus niger MTCC 1108 after 48 hrs; type: functional; settings: MTCC 1108, 48 h
# [38] = test system: Pseudomonas aeruginosa; assay: Antimicrobial activity against Pseudomonas aeruginosa ATCC 15499 assessed as diameter of inhibition zone at 80 uM after 24 hrs by Kirby -Baur disc diffusion method; type: functional; settings: ATCC 15499, 24 h, read-out: DIZ; method in brief: as §1
# [39] = test system: Bacillus cereus; assay: Antimicrobial activity against Bacillus cereus MTCC 7350 assessed as diameter of inhibition zone at 40 uM after 24 hrs by Kirby -Baur disc diffusion method; type: functional; settings: MTCC 7350, 24 h, read-out: DIZ; method in brief: as §1
# [40] = test system: Salmonella typhi; assay: Antimicrobial activity against Salmonella typhi ATCC 23564 after 24 hrs by broth micro serial dilution method; type: functional, Salmonella enterica subsp. enterica serovar Typhi; settings: Salmonella enterica, ATCC 23564, 24 h
# [41] = test system: Trichoderma viride; assay: Antifungal activity against Trichoderma viride MTCC 1107 assessed as zone of inhibition at 80 uM after 48 hrs by disc diffusion method; type: functional; settings: MTCC 1107, 48 h, read-out: IZ; method in brief: as §2
compound,measurement,setting,value
COc1cc(/C=C/C(CC(/C=C/c2ccc(O)c(OC)c2)=N/c2ccc(S(=O)(=O)Nc3ccccn3)cc2)=N\c2ccc(S(=O)(=O)Nc3ccccn3)cc2)ccc1O,inhibition in vivo at 200 mg/kg,[1],9.6%
same,zone of inhibition at 80 µM,[2],19 mm
same,zone of inhibition at 80 µM,[3],12 mm
same,zone of inhibition at 80 µM,[4],12 mm
same,zone of inhibition at 80 µM,[5],17 mm
same,IC50,[6],100 µM
same,zone of inhibition at 40 µM,[7],17 mm
same,zone of inhibition at 40 µM,[8],13 mm
same,zone of inhibition at 80 µM,[9],19 mm
same,zone of inhibition at 20 µM,[10],10 mm
same,IC50,[11],50 µM
same,zone of inhibition at 40 µM,[12],9 mm
same,MIC,[13],20 µM
same,IC50,[14],100 µM
same,zone of inhibition at 40 µM,[15],9 mm
same,inhibition zone (IZ),[16],inactive
same,MIC,[17],40 µM
same,MIC,[18],40 µM
same,zone of inhibition at 40 µM,[19],16 mm
same,zone of inhibition at 40 µM,[20],16 mm
same,zone of inhibition at 20 µM,[21],9 mm
same,zone of inhibition at 20 µM,[22],13 mm
same,MIC,[23],40 µM
same,MIC,[24],80 µM
same,zone of inhibition at 80 µM,[25],18 mm
same,inhibition zone (IZ),[26],inactive
same,zone of inhibition at 20 µM,[27],12 mm
same,zone of inhibition at 20 µM,[28],12 mm
same,zone of inhibition at 20 µM,[29],10 mm
same,zone of inhibition at 40 µM,[30],17 mm
same,zone of inhibition at 20 µM,[31],13 mm
same,zone of inhibition at 40 µM,[32],9 mm
same,MIC,[33],40 µM
same,MIC,[34],> 80 µM
same,zone of inhibition at 80 µM,[35],11 mm
same,IC50,[36],50 µM
same,MIC,[37],80 µM
same,zone of inhibition at 80 µM,[38],18 mm
same,zone of inhibition at 40 µM,[39],15 mm
same,MIC,[40],40 µM
same,zone of inhibition at 80 µM,[41],17 mm
